Assay results taken from ChEMBL document CHEMBL1139834, “Synthesis and structure-activity relationships of new benzodioxinic lactones as potential anticancer drugs” (J Med Chem, 2007).

Assays:
Format in all cases: functional
HCT-116 = test: Antitumor activity against human HCT116 cell line
Procedure, shortened: (§1)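 Human tumour cell line panel. GI50 is the concentration giving 50% growth inhibition, averaged over at least two determinations. LC50 is the concentration killing 50% of cells in a […] assay.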

A498 = test: Antitumor activity against human A498 cell line; procedure, shortened: as §1
EKVX = test: Antitumor activity against human EKVX cell line; procedure, shortened: as §1
SNB-75 = test: Antitumor activity against human SNB75 cell line; details: read-out: LC50 (the source's name)
Procedure, shortened: (§2)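 Human tumour cell lines from a selected panel. GI50 is the concentration giving 50% growth inhibition, averaged from at least two determinations. LC50 is the concentration killing 50% of cells in a […] assay.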

Malme-3M = test: Antitumor activity against human MALME3M cell line; procedure, shortened: as §1
RXF 393 = test: Antitumor activity against human RXF393 cell line; procedure, shortened: as §1
T47D = test: Antitumor activity against human T47D cell line; procedure, shortened: as §2
[1] = Antitumor activity against human IGROVI cell line; procedure, shortened: as §1
NCI-H226 = test: Antitumor activity against human NCI-H226 cell line; procedure, shortened: as §1
HOP-92 = test: Antitumor activity against human HOP92 cell line; procedure, shortened: as §1
M14 = test: Antitumor activity against human M14 cell line; procedure, shortened: as §1
Hs-578T = test: Antitumor activity against human HS578T cell line; procedure, shortened: as §1
OVCAR-5 = test: Antitumor activity against human OVCAR5 cell line; procedure, shortened: as §1
K562 = test: Antitumor activity against human K562 cell line; procedure, shortened: as §1
UO-31 = test: Antitumor activity against human UO31 cell line; procedure, shortened: as §2
OVCAR-8 = test: Antitumor activity against human OVCAR8 cell line; procedure, shortened: as §1
CCRF-CEM = test: Antitumor activity against human CCRF-CEM cell line; procedure, shortened: as §1
SW-620 = test: Antitumor activity against human SW620 cell line; procedure, shortened: as §2
[2] = read-out: LC50 (the source's name)

Question: For `CCCCc1c2c(c(C)c3c1C(=O)OC3)Oc1ccccc1O2`, which GI50 (HCT-116) is on record?
Answer: 0.38 µM

Question: What about the CC50 (HCT-116; [2]) of the same compound?
Answer: 50 µM

Question: And the GI50 (A498)?
Answer: 0.776 µM

Question: What about the CC50 (A498; [2]) of the same compound?
Answer: 100 µM

Question: What about the GI50 (EKVX) of the same compound?
Answer: 2.95 µM

Question: What about the CC50 (EKVX; [2]) of the same compound?
Answer: 100 µM

Question: And the CC50 (SNB-75)?
Answer: 90 µM

Question: What about the GI50 (Malme-3M) of the same compound?
Answer: 0.447 µM

Question: And the CC50 (Malme-3M; [2])?
Answer: 100 µM

Question: What about the GI50 (RXF 393) of the same compound?
Answer: 0.977 µM

Question: What about the CC50 (RXF 393; [2]) of the same compound?
Answer: 100 µM

Question: What about the GI50 (T47D) of the same compound?
Answer: 6.46 µM

Question: What about the CC50 (T47D; [2]) of the same compound?
Answer: 100 µM

Question: And the GI50 [1]?
Answer: 0.282 µM

Question: What about the CC50 [1, 2] of the same compound?
Answer: 10 µM

Question: What about the GI50 (NCI-H226) of the same compound?
Answer: 1.86 µM

Question: What about the CC50 (NCI-H226; [2]) of the same compound?
Answer: 100 µM

Question: What about the GI50 (HOP-92) of the same compound?
Answer: 5.75 µM

Question: And the CC50 (HOP-92; [2])?
Answer: 100 µM

Question: And the GI50 (M14)?
Answer: 0.603 µM

Question: What about the CC50 (M14; [2]) of the same compound?
Answer: 100 µM

Question: And the GI50 (Hs-578T)?
Answer: 0.363 µM

Question: And the CC50 (Hs-578T; [2])?
Answer: 100 µM

Question: And the GI50 (OVCAR-5)?
Answer: 7.59 µM

Question: What about the CC50 (OVCAR-5; [2]) of the same compound?
Answer: 100 µM

Question: And the GI50 (K562)?
Answer: 0.38 µM

Question: What about the CC50 (K562; [2]) of the same compound?
Answer: 100 µM

Question: And the GI50 (UO-31)?
Answer: 2.24 µM

Question: What about the CC50 (UO-31; [2]) of the same compound?
Answer: 100 µM

Question: And the GI50 (OVCAR-8)?
Answer: 3.55 µM

Question: And the CC50 (OVCAR-8; [2])?
Answer: 100 µM

Question: What about the GI50 (CCRF-CEM) of the same compound?
Answer: 0.501 µM

Question: What about the CC50 (CCRF-CEM; [2]) of the same compound?
Answer: 100 µM

Question: What about the GI50 (SW-620) of the same compound?
Answer: 0.525 µM

Question: What about the CC50 (SW-620; [2]) of the same compound?
Answer: 100 µM
